Results as given in ChEMBL document CHEMBL5236549, “Discovery of 2-Sulfinyl-Diazabicyclooctane Derivatives, Potential Oral β-Lactamase Inhibitors for Infections Caused by Serine β-Lactamase-Producing Enterobacterales” (J Med Chem, 2021).

Tests used:
[1] = Tmax in dog at 10 mg/kg,po by LC/MS/MS analysis; type: ADME, organism-based, Canis lupus familiaris; conditions: in vivo
[2] = Oral bioavailability in mouse at 100 mg/kg by LC/MS/MS analysis; type: ADME, organism-based; conditions: in vivo
Summary of the method: (§1)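 Plasma of the parent acid measured by LC/MS/MS (methanol precipitation, positive ESI, external standard); oral values follow prodrug dosing (rat fed, dog and monkey fasted). AUC from 0 h to last time point by linear trapezoid; F from oral AUC versus iv AUC of the parent. N = 2 (rat, dog), N = 3 (monkey, mouse).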

[3] = Oral bioavailability in mouse at 30 mg/kg by LC/MS/MS analysis; type: ADME, organism-based; conditions: in vivo; summary of the method: as §1
[4] = Cmax in monkey at 10 mg/kg,po by LC/MS/MS analysis; type: ADME, organism-based, Macaca mulatta; design: dose 10 mg/kg, route po; conditions: rhesus monkey, in vivo; summary of the method: as §1
[5] = Toxicity in rat at 600 mg/kg,po administered for two weeks; type: organism-based; conditions: in vivo
Summary of the method: (§2)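 Two-week rat toxicology study with daily oral dosing of prodrug; NOAEL and lethal dose established.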

[6] = Cmax in mouse at 10 mg/kg,po by LC/MS/MS analysis; type: ADME, organism-based; design: dose 10 mg/kg, route po; conditions: in vivo; summary of the method: as §1
[7] = AUC in mouse at 100 mg/kg,po by LC/MS/MS analysis; type: ADME, organism-based; design: dose 100 mg/kg, route po; conditions: in vivo; summary of the method: as §1
[8] = AUC in mouse at 10 mg/kg,po by LC/MS/MS analysis; type: ADME, organism-based; design: dose 10 mg/kg, route po; conditions: in vivo; summary of the method: as §1
[9] = Cmax in dog at 10 mg/kg,po by LC/MS/MS analysis; type: ADME, organism-based, Canis lupus familiaris; design: dose 10 mg/kg, route po; conditions: in vivo; summary of the method: as §1
[10] = Oral bioavailability in monkey at 10 mg/kg by LC/MS/MS analysis; type: ADME, organism-based, Macaca mulatta; conditions: rhesus monkey, in vivo; summary of the method: as §1
[11] = Oral bioavailability in rat at 5 mg/kg by LC/MS/MS analysis; type: ADME, organism-based; conditions: in vivo; summary of the method: as §1
[12] = AUC in dog at 10 mg/kg,po by LC/MS/MS analysis; type: ADME, organism-based, Canis lupus familiaris; design: dose 10 mg/kg, route po; conditions: in vivo; summary of the method: as §1
[13] = AUC in rat at 5 mg/kg,po by LC/MS/MS analysis; type: ADME, organism-based; design: dose 5 mg/kg, route po; conditions: in vivo; summary of the method: as §1
[14] = Cmax in rat at 5 mg/kg,po by LC/MS/MS analysis; type: ADME, organism-based; design: dose 5 mg/kg, route po; conditions: in vivo; summary of the method: as §1
[15] = Cmax in mouse at 30 mg/kg,po by LC/MS/MS analysis; type: ADME, organism-based; design: dose 30 mg/kg, route po; conditions: in vivo; summary of the method: as §1
Klebsiella pneumoniae [16] = assay: Antibacterial activity in ICR mouse infected with Klebsiella pneumoniae SR08667 assessed as reduction in bacterial colony forming units at 30 mg/kg,po administered upto 48 hrs after infection in presence of CTB; type: functional
Summary of the method: (§3)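 Urinary tract infection model in 5-week-old female ICR mice, N = 5 per arm. 1.2 × 10⁶ CFU given transurethrally, urethra tied for 4 h. Oral dosing at 4, 8, 28 and 32 h post-infection in 0.5% methylcellulose: ceftibuten 30 mg/kg alone, ceftibuten 10 mg/kg plus prodrug 3, 10 or 30 mg/kg, or both at 30 mg/kg. Kidneys homogenized at 4 or 48 h and plated on modified Drigalski agar. Read-out is change in log CFU/kidney versus untreated controls at treatment start.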

[17] = Tmax in rat at 5 mg/kg,po by LC/MS/MS analysis; type: ADME, organism-based; conditions: in vivo
[18] = Tmax in monkey at 10 mg/kg,po by LC/MS/MS analysis; type: ADME, organism-based, Macaca mulatta; conditions: rhesus monkey, in vivo
[19] = Toxicity in rat at > 2000 mg/kg,po administered for two weeks; type: organism-based; conditions: in vivo; summary of the method: as §2
[20] = AUC in mouse at 30 mg/kg,po by LC/MS/MS analysis; type: ADME, organism-based; design: dose 30 mg/kg, route po; conditions: in vivo; summary of the method: as §1
[21] = Stability of the compound in phosphate buffer at pH 7.0 assessed as parent compound remaining at 40 degreeC measured after 16 hrs; type: physicochemical; conditions: read-out: Stability
Summary of the method: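 Compound held in pH 7.0 phosphate buffer at 40 °C for 16 h; amount remaining reported as %.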

Klebsiella pneumoniae [22] = assay: Antibacterial activity in ICR mouse infected with Klebsiella pneumoniae SR08667 assessed as reduction in bacterial colony forming units at 10 mg/kg,po administered upto 48 hrs after infection in presence of CTB; type: functional; summary of the method: as §3
[23] = Oral bioavailability in dog at 10 mg/kg by LC/MS/MS analysis; type: ADME, organism-based, Canis lupus familiaris; conditions: in vivo; summary of the method: as §1
[24] = Cmax in mouse at 100 mg/kg,po by LC/MS/MS analysis; type: ADME, organism-based; design: dose 100 mg/kg, route po; conditions: in vivo; summary of the method: as §1
[25] = Oral bioavailability in mouse at 10 mg/kg by LC/MS/MS analysis; type: ADME, organism-based; conditions: in vivo; summary of the method: as §1
[26] = AUC in monkey at 10 mg/kg,po by LC/MS/MS analysis; type: ADME, organism-based, Macaca mulatta; design: dose 10 mg/kg, route po; conditions: rhesus monkey, in vivo; summary of the method: as §1

C[S@@+]([O-])[C@@H]1CC[C@@H]2CN1C(=O)N2O[C@H](F)C(=O)OC1CCCCC1
Tmax [1]: 1 h
bioavailability [2]: 102%
bioavailability [3]: 122%
Cmax [4]: 7940 ng/mL
Activity [5]: Non-Toxic
Cmax [6]: 5600 ng/mL
AUC [7]: 50200 ng·h/mL
AUC [8]: 3900 ng·h/mL
Cmax [9]: 15800 ng/mL
bioavailability [10]: 54.8%
bioavailability [11]: 37.8%
AUC [12]: 41200 ng·h/mL
AUC [13]: 1170 ng·h/mL
Cmax [14]: 620 ng/mL
Cmax [15]: 21400 ng/mL
Activity (Klebsiella pneumoniae [16]): >1 log10CFU
Tmax [17]: 0.5 h
Tmax [18]: 1 h
Activity [19]: Non-Toxic
AUC [20]: 18100 ng·h/mL
remaining at 16 h [21]: 56%
Activity (Klebsiella pneumoniae [22]): >0.5 log10CFU
bioavailability [23]: 106%
Cmax [24]: 52000 ng/mL
bioavailability [25]: 80%
AUC [26]: 15200 ng·h/mL
